Data as given in ChEMBL document CHEMBL3425495, “Perturbation of the c-Myc-Max protein-protein interaction via synthetic α-helix mimetics” (J Med Chem, 2015).
The source made the active and inactive calls. No cut-off for these calls is given here.

Legend:
NCI-H460 = assay: Induction of neutral lipid accumulation in human H460 cells assessed as ratio of mean florescent intensity of compound treated to control cells at 40 uM after 48 hrs by flow cytometry; type: functional
Outline: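 Sub-confluent H460 cells given compound 48 h; trypsinised, washed, stained 30 min at ambient temperature with BODIPY […]/503 (stock 50 µg/ml, 0.9 ml added to 0.1 ml cells); flow cytometry of ≥10⁴ events; mean fluorescence of treated over untreated cells; biological triplicates, ± one standard error.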

c-Myc/Max [1] = biological target: T1, c-Myc/Max (Homo sapiens, UniProt P01106+P61244); conditions: 6.3 to 50 uM
T1 sequence (P01106 whole entry): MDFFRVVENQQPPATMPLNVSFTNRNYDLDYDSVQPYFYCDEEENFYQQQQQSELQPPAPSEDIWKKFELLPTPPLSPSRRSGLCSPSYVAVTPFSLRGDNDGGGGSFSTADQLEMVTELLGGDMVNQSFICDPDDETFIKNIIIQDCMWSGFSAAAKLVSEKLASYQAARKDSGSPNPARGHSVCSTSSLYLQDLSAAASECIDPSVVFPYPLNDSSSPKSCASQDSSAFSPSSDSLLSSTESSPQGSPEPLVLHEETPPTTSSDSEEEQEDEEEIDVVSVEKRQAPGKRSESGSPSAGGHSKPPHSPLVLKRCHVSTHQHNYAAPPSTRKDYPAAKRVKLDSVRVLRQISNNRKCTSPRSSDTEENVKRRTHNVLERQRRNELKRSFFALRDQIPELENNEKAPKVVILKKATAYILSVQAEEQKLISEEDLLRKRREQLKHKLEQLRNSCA
T1 sequence (P61244 whole entry): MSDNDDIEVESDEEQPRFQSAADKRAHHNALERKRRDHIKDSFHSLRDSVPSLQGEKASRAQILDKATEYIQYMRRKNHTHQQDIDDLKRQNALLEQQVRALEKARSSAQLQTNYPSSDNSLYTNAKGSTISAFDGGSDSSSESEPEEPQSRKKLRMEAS

c-Myc/Max [2] = biological target: T1, c-Myc/Max; conditions: 6.3 to 50 uM; remark: listed apart in the source
c-Myc/Max [3] = biological target: T1, c-Myc/Max; assay: Disruption of human recombinant c-Myc-Max/DNA (unknown origin) binding assessed as complex level by electrophoretic mobility shift assay relative to control; type: protein-complex assay
Outline: (§1)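 Recombinant c-Myc 353–437 bHLH-ZIP with full-length Max(S), or Max(L) alone, from E. coli (His₆ removed by TEV), each 30 nM, with 30 nM HEX-labelled double-stranded oligonucleotide bearing a c-Myc site; buffer 1× PBS pH 7.3, 1 mM EDTA, 0.1% NP40, 5% glycerol, 1 mM DTT, 400 µg/mL BSA; complex level relative to DMSO control; three independent EMSAs.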

Daudi = assay: Antiproliferative activity against c-Myc-overexpressing human Daudi cells after 3 days by MTT assay; type: functional, cell-based; conditions: 72 h
Outline: (§2)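 Cells at >90% viability seeded at 2×10³ cells/well in fresh growth medium with 10-point serial dilutions of compound; 3-day incubation; viability by MTT, relative to untreated cells; each point in at least triplicate; IC50 from dose–response. HO15.19-wt-Myc are myc−/− rat fibroblasts with c-Myc restored by stable retroviral transduction.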

[4] = Cell cycle arrest in human HL60 cells assessed as accumulation at G0/G1 phase at 20 uM after 24 hrs by propidium iodide staining-based flow cytometric analysis (reference value: 39%); type: functional; conditions: HL-60
[5] = Cell cycle arrest in human HL60 cells assessed as accumulation at S phase at 20 uM after 24 hrs by propidium iodide staining-based flow cytometric analysis (reference value: 49%); type: functional; conditions: HL-60
[6] = Cell cycle arrest in human HL60 cells assessed as accumulation at G2/M phase at 20 uM after 24 hrs by propidium iodide staining-based flow cytometric analysis (reference value: 11.2%); type: functional; conditions: HL-60
[7] = Cell cycle arrest in human HL60 cells assessed as accumulation at G0/G1 phase at 40 uM after 24 hrs by propidium iodide staining-based flow cytometric analysis (reference value: 39%); type: functional; conditions: HL-60
[8] = Cell cycle arrest in human HL60 cells assessed as accumulation at S phase at 40 uM after 24 hrs by propidium iodide staining-based flow cytometric analysis (reference value: 49%); type: functional; conditions: HL-60
[9] = Cell cycle arrest in human HL60 cells assessed as accumulation at G2/M phase at 40 uM after 24 hrs by propidium iodide staining-based flow cytometric analysis (reference value: 11.2%); type: functional; conditions: HL-60
c-Myc/Max [10] = biological target: T1, c-Myc/Max; assay: Induction of dissociation of […]-Max in human HL60 cells at 40 to 72 uM after 6 hrs by Co-immunoprecipitation (Co-IP) assay; type: cell-based; conditions: HL-60
Outline: (§3)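 About 5×10⁶ HL60 cells exposed 6 h to compound or DMSO; lysed in IP buffer; 300 µg cleared lysate immunoprecipitated overnight at 4 °C with anti-Max (1:200) and protein G-Sepharose; 10% SDS-PAGE, immunoblot with anti-c-Myc 9E10 (1:1000); input lysate kept for comparison.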

c-Myc/Max [11] = biological target: T1, c-Myc/Max; assay: Disruption of human recombinant c-Myc-Max(S)/DNA (unknown origin) binding assessed as complex level at 100 uM by electrophoretic mobility shift assay relative to control; type: protein-complex assay; outline: as §1
[12] = biological target: Protein max (Homo sapiens) (UniProt P61244); assay: Binding affinity to human recombinant 15N labeled Max(S) homodimer assessed as chemical shift up to 100 uM by NMR spectroscopy
Chain of Protein max (Homo sapiens) (P61244 whole entry): as above

c-Myc/Max [13] = biological target: T1, c-Myc/Max; assay: Binding affinity to human recombinant 15N labeled c-Myc-Max(S) heterodimer assessed as chemical shift up to 100 uM by NMR spectroscopy; type: protein-complex assay
c-Myc/Max [14] = biological target: T1, c-Myc/Max; assay: Inhibition of heterodimerization of human recombinant His-tagged c-Myc-Max(S) compound treated for 20 mins with c-Myc and followed by added Max(S) at 3.1 to 50 uM after 30 mins by SPR analysis in presence of biotinylated E-box-containing oligonucleotides; type: protein-complex assay
c-Myc/Max [15] = biological target: T1, c-Myc/Max; assay: Inhibition of human recombinant His-tagged c-Myc-Max(S) heterodimer binding to DNA at 3.1 to 50 uM after 30 mins by SPR analysis in presence of biotinylated E-box-containing oligonucleotides; type: protein-complex assay
[16] = Antiproliferative activity against human INA-6 cells after 3 days by MTT assay; type: functional, cell-based; conditions: INA-6, 72 h; outline: as §2
[17] = Antiproliferative activity against human IH-1 cells after 3 days by MTT assay; type: functional, cell-based; conditions: IH-1, 72 h; outline: as §2
[18] = Antiproliferative activity against human H460 cells after 3 days by MTT assay; type: functional, cell-based; conditions: NCI-H460, 72 h; outline: as §2
HeLa = assay: Antiproliferative activity against human HeLa cells after 3 days by MTT assay; type: functional, cell-based; conditions: 72 h; outline: as §2
HEK293 = assay: Antiproliferative activity against human HEK293 cells after 3 days by MTT assay; type: functional, cell-based; conditions: HEK293, 72 h; outline: as §2
[19] = Antiproliferative activity against human JJN-3 cells after 3 days by MTT assay; type: functional, cell-based; conditions: JJN-3, 72 h; outline: as §2
[20] = Antiproliferative activity against human ANBL-6 cells after 3 days by MTT assay; type: functional, cell-based; conditions: ANBL-6, 72 h; outline: as §2
[21] = Antiproliferative activity against human KJON cells after 3 days by MTT assay; type: functional, cell-based; conditions: 72 h; outline: as §2
[22] = Antiproliferative activity against human U266 cells after 3 days by MTT assay; type: functional, cell-based; conditions: U-266, 72 h; outline: as §2
[23] = Antiproliferative activity against rat HO15.19-wt-Myc cells after 3 days by MTT assay; type: functional, cell-based; conditions: HO15.19, 72 h; outline: as §2
[24] = Cell cycle arrest in human HL60 cells assessed as accumulation at G0/G1 phase at 10 uM after 24 hrs by propidium iodide staining-based flow cytometric analysis (reference value: 31.2%); type: functional; conditions: HL-60
[25] = Cell cycle arrest in human HL60 cells assessed as accumulation at S phase at 10 uM after 24 hrs by propidium iodide staining-based flow cytometric analysis (reference value: 58.4%); type: functional; conditions: HL-60
[26] = Cell cycle arrest in human HL60 cells assessed as accumulation at G2/M phase at 10 uM after 24 hrs by propidium iodide staining-based flow cytometric analysis (reference value: 10.3%); type: functional; conditions: HL-60
[27] = Cell cycle arrest in human HL60 cells assessed as accumulation at G0/G1 phase at 15 uM after 24 hrs by propidium iodide staining-based flow cytometric analysis (reference value: 31.2%); type: functional; conditions: HL-60
[28] = Cell cycle arrest in human HL60 cells assessed as accumulation at S phase at 15 uM after 24 hrs by propidium iodide staining-based flow cytometric analysis (reference value: 58.4%); type: functional; conditions: HL-60
[29] = Cell cycle arrest in human HL60 cells assessed as accumulation at G2/M phase at 15 uM after 24 hrs by propidium iodide staining-based flow cytometric analysis (reference value: 10.3%); type: functional; conditions: HL-60
c-Myc/Max [30] = biological target: T1, c-Myc/Max; assay: Induction of dissociation of […]-Max in human HL60 cells at 10 to 30 uM after 6 hrs by Co-immunoprecipitation (Co-IP) assay; type: cell-based; conditions: HL-60; outline: as §3
[31] = biological target: Myc proto-oncogene protein (Homo sapiens) (UniProt P01106); assay: Inhibition of wild type c-Myc binding site (unknown origin) expressed in human HeLa cells assessed as inhibition of luciferase after 6 hrs; type: cell-based
Chain of Myc proto-oncogene protein (Homo sapiens) (P01106 whole entry): as the sequence (P01106 whole entry) above
Outline: (§4)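 HeLa cells stably carrying a labile luciferase under a minimal promoter with triplicated c-Myc or NF-κB sites, methotrexate-amplified; 10⁶ cells seeded, next day compound for 6 h; lysates assayed in triplicate, normalised to protein, background (mutant-site line) subtracted, expressed relative to untreated cells (100%); mean ± 1 standard error.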

[32] = biological target: Nuclear factor NF-kappa-B complex (Homo sapiens) (UniProt Q00653+P19838+Q04206); assay: Inhibition of NFkappaB binding site (unknown origin) expressed in human HeLa cells assessed as inhibition of luciferase after 6 hrs; type: cell-based; outline: as §4
Chain of Nuclear factor NF-kappa-B complex (Homo sapiens) (P19838 whole entry, looked up): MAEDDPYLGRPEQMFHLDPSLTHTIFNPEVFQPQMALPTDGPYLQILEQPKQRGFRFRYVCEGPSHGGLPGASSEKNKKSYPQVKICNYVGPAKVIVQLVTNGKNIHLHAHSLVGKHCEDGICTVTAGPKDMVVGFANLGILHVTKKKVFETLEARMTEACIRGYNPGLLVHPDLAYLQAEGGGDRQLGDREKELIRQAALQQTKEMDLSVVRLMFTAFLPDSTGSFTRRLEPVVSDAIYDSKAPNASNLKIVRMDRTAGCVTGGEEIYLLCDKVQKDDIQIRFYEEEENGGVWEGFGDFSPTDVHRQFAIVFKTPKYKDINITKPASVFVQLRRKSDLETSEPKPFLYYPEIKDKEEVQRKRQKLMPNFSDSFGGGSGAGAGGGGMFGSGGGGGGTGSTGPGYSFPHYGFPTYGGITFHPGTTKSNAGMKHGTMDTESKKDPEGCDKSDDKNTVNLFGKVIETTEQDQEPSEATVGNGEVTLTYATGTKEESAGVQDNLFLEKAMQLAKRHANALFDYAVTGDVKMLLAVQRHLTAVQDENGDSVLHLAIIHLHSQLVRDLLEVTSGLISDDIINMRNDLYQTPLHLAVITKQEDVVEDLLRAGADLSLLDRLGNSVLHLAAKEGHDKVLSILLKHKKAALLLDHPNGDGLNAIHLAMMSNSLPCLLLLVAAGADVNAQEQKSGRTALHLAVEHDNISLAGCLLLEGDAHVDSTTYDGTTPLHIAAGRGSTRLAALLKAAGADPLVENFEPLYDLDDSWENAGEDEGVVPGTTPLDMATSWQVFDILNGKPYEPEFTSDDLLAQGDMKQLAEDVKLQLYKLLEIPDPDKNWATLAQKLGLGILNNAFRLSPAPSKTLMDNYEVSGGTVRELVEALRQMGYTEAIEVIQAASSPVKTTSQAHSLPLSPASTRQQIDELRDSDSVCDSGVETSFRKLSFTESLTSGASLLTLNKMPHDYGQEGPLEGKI
Chain of Nuclear factor NF-kappa-B complex (Homo sapiens) (Q00653 whole entry, looked up): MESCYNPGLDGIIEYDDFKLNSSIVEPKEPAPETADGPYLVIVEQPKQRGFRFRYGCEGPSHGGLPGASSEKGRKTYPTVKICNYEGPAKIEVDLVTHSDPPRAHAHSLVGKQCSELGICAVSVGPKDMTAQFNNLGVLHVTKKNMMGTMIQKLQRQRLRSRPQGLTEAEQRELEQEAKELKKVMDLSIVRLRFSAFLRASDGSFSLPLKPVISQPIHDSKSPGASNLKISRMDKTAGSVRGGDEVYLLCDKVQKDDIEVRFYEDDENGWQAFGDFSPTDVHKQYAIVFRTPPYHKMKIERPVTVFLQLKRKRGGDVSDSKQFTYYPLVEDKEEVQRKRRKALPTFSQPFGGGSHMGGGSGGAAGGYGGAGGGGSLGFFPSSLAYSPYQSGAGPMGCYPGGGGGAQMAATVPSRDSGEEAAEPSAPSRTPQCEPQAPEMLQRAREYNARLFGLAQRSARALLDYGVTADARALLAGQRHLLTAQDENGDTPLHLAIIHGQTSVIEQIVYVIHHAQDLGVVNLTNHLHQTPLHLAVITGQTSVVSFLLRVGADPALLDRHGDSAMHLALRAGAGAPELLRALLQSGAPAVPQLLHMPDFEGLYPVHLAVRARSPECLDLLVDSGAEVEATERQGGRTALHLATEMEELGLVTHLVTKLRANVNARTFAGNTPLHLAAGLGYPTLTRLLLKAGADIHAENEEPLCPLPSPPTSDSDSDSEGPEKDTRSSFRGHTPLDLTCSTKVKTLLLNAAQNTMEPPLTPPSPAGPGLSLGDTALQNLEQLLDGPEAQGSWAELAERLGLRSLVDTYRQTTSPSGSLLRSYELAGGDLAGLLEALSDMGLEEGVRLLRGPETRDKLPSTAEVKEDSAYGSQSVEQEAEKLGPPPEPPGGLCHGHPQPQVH
Chain of Nuclear factor NF-kappa-B complex (Homo sapiens) (Q04206 whole entry, looked up): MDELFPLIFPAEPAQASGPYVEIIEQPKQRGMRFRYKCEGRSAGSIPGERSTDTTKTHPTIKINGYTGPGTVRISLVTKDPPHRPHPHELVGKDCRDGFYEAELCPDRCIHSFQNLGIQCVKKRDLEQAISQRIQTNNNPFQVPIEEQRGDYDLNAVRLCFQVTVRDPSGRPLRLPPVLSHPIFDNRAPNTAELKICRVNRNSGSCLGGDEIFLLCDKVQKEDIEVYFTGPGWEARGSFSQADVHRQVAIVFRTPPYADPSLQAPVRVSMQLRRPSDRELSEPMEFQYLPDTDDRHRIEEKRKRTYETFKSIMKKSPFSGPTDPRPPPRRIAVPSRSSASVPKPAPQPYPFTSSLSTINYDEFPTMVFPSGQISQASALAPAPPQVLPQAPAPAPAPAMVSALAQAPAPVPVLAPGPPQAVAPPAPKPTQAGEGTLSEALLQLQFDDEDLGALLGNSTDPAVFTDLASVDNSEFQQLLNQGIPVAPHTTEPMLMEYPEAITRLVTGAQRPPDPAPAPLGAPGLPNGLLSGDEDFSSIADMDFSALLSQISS

[33] = Antiproliferative activity against c-Myc-overexpressing human HL60 cells after 3 days by MTT assay; type: functional, cell-based; conditions: HL-60, 72 h; outline: as §2

O=[N+]([O-])c1ccc(Nc2ccccc2-c2ccccc2)c2nonc12
Ratio (NCI-H460): 1.4 | inhibition (c-Myc/Max [1]): Active | inhibition (c-Myc/Max [2]): Active

CC(C)COc1cc(C(=O)O)ccc1NC(=O)c1ccc([N+](=O)[O-])c(OCc2ccccc2)c1
IC50 (c-Myc/Max [3]): 43 µM | IC50 (Daudi): 25.6 µM

CCc1ccc(/C=C2\SC(=S)NC2=O)cc1
Activity [4]: 48% | Activity [5]: 42% | Activity [6]: 10% | Activity [7]: 59.3% | Activity [8]: 35% | Activity [9]: 5.6% | Activity (c-Myc/Max [10]): inactive

CC(C)COc1cc(C(=O)O)ccc1NC(=O)c1ccc([N+](=O)[O-])c(OCc2cccc3ccccc23)c1
Activity (c-Myc/Max [11]): 0% | IC50 (c-Myc/Max [3]): 11.6 µM | Activity [12]: inactive | Kd (c-Myc/Max [13]): 13 µM | inhibition (c-Myc/Max [14]): Active | inhibition (c-Myc/Max [15]): Active | IC50 (Daudi): 9.5 µM | IC50 [16]: 18.1 µM | IC50 [17]: 20.6 µM | IC50 [18]: 15.9 µM | IC50 (HeLa): 10.8 µM | IC50 (HEK293): 10.4 µM | IC50 [19]: 15.7 µM | IC50 [20]: 35.6 µM | IC50 [21]: 23 µM | IC50 [22]: 46 µM | IC50 [23]: 14.1 µM | Activity [24]: 51.4% | Activity [25]: 47.9% | Activity [26]: 0.77% | Activity [27]: 71% | Activity [28]: 23.3% | Activity [29]: 5.64% | Activity (c-Myc/Max [30]): inactive | inhibition [31]: Dose-dependent effect | inhibition [32]: inactive

CC(C)COc1nc(C(=O)O)ccc1NC(=O)c1ccc([N+](=O)[O-])c(OCC(C)C)n1
Activity (c-Myc/Max [11]): 0% | IC50 (c-Myc/Max [3]): 23.8 µM | IC50 [33]: 30.3 µM | IC50 (Daudi): 11.1 µM

CC(C)COc1cc(C(=O)O)ccc1NC(=O)c1ccc([N+](=O)[O-])c(OCC(C)C)c1
Activity (c-Myc/Max [11]): 0% | IC50 (c-Myc/Max [3]): 20.2 µM | IC50 [33]: 39.9 µM | IC50 (Daudi): 22.9 µM

CC(C)COc1cc(C(=O)O)ccc1NC(=O)c1ccc([N+](=O)[O-])c(OCC(C)C)n1
Activity (c-Myc/Max [11]): 0% | IC50 (c-Myc/Max [3]): 43.8 µM | IC50 [33]: 21.5 µM | IC50 (Daudi): 11.2 µM

CCOC(=O)C(=O)Nc1ccc(C(=O)Nc2ccc(C(=O)O)cc2OCC(C)C)cc1OCC(C)C
Activity (c-Myc/Max [11]): 0% | IC50 (c-Myc/Max [3]): 5.6 µM | IC50 [33]: > 50 µM | IC50 (Daudi): > 50 µM

CC(C)COc1cc(C(=O)Nc2ccc(C(=O)O)cc2OCc2ccccn2)ccc1[N+](=O)[O-]
Activity (c-Myc/Max [11]): 116%
